Assay results published in ChEMBL document CHEMBL5724801, “EUbOPEN Chemogenomics Library - Multiplex” (2024).
“And” between values parts separate entries of the source, which are not always exact repeats. Identical values can stand only once.

Tests used:
[1] = tested on: U2OS; experiment: Multiplex assay against U2OS; assay type: toxicity, cell-based; conditions: human
How it was run: (§1)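 Compound was added to live cells that had been stained at seeding with Hoechst33342, BioTracker Green Microtubule Cytoskeleton Dye, MitoTracker Red and Annexin V Alexa Fluor 680, and imaging followed on a CQ1 microscope at 37°C and 5% CO2. CellPathfinder machine-learning gating divided cells into Hoechst high-intensity objects or normal cells, normal cells into healthy, pyknosed or fragmented nuclei, and pyknosed cells into mitotic or apoptotic. Tubulin, mitochondrial-mass and membrane-permeability phenotypes are per cents of healthy-nucleus cells.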

[2] = tested on: Fibroblast; experiment: Multiplex assay against human fibroblast; assay type: toxicity, cell-based; how it was run: as §1
[3] = 12 h, 1 µM, compound concentration 1 uM
[4] = 12 h, 10 µM, compound concentration 10 uM
[5] = 24 h, 1 µM, compound concentration 1 uM
[6] = 24 h, 10 µM, compound concentration 10 uM
[7] = 48 h, 1 µM, compound concentration 1 uM
[8] = 48 h, 10 µM, compound concentration 10 uM

Cl.O=S(=O)(c1cccc2c(I)cccc12)N1CCCNCC1
Population Apoptotic (%) [1, 3]: 56.67% and 27.27% | Population Fragmented Nuclei (%) [1, 3]: 2.94% and 4.55% | Population Healthy Nuclei (%) [1, 3]: 89.04% and 87.12% | Population Hoechst High Intensity Objects (%) [1, 3]: 0% | Population Membrane Permeable-Phenotype (%) [1, 3]: 1.5% and 1.74% | Population Mitochondria Different-Phenotype (%) [1, 3]: 0.3% and 6.09% | Population Mitotic Cells (%) [1, 3]: 43.33% and 72.73% | Population Normal (%) [1, 3]: 100% | Population Pyknosed Nuclei (%) [1, 3]: 8.02% and 8.33% | Population Tubulin-Different-Phenotype (%) [1, 3]: 1.2% and 0% | Total Cell Count [1, 3]: 374 and 132 | Population Apoptotic (%) [1, 4]: 35.59% and 25% | Population Fragmented Nuclei (%) [1, 4]: 1.04% and 0.7% | Population Healthy Nuclei (%) [1, 4]: 86.75% and 74.13% | Population Hoechst High Intensity Objects (%) [1, 4]: 0% | Population Membrane Permeable-Phenotype (%) [1, 4]: 1.67% and 4.72% | Population Mitotic Cells (%) [1, 4]: 64.41% and 75% | Population Normal (%) [1, 4]: 100% | Population Pyknosed Nuclei (%) [1, 4]: 12.22% and 25.17% | Population Tubulin-Different-Phenotype (%) [1, 4]: 5.73% and 1.89% | Population Apoptotic (%) [1, 5]: 47.27% and 30.77% | Population Fragmented Nuclei (%) [1, 5]: 1.85% and 3.49% | Population Healthy Nuclei (%) [1, 5]: 86.83% and 88.95% | Population Hoechst High Intensity Objects (%) [1, 5]: 0% and 0.58% | Population Membrane Permeable-Phenotype (%) [1, 5]: 1.42% and 0.65% | Population Mitochondria Different-Phenotype (%) [1, 5]: 0% and 4.58% | Population Mitotic Cells (%) [1, 5]: 52.73% and 69.23% | Population Normal (%) [1, 5]: 100% and 99.42% | Population Pyknosed Nuclei (%) [1, 5]: 11.32% and 7.56% | Population Tubulin-Different-Phenotype (%) [1, 5]: 0.47% and 1.96% | Total Cell Count [1, 5]: 486 and 173 | Population Apoptotic (%) [1, 6]: 46.38% and 25% | Population Fragmented Nuclei (%) [1, 6]: 1.31% and 1.69% | Population Healthy Nuclei (%) [1, 6]: 87.4% and 73.6% | Population Hoechst High Intensity Objects (%) [1, 6]: 0% | Population Membrane Permeable-Phenotype (%) [1, 6]: 0.94% and 3.82% | Population Mitotic Cells (%) [1, 6]: 53.62% and 75% | Population Normal (%) [1, 6]: 100% | Population Pyknosed Nuclei (%) [1, 6]: 11.29% and 24.72% | Population Tubulin-Different-Phenotype (%) [1, 6]: 1.87% and 3.05% | Population Apoptotic (%) [1, 7]: 40% and 50% | Population Fragmented Nuclei (%) [1, 7]: 1.92% and 2.4% | Population Healthy Nuclei (%) [1, 7]: 89.6% and 90.07% | Population Hoechst High Intensity Objects (%) [1, 7]: 0% | Population Membrane Permeable-Phenotype (%) [1, 7]: 0.88% and 3.42% | Population Mitochondria Different-Phenotype (%) [1, 7]: 0% and 2.66% | Population Mitotic Cells (%) [1, 7]: 60% and 50% | Population Normal (%) [1, 7]: 100% | Population Pyknosed Nuclei (%) [1, 7]: 8.47% and 7.53% | Population Tubulin-Different-Phenotype (%) [1, 7]: 0.88% and 2.28% | Population Apoptotic (%) [1, 8]: 44.03% and 45.31% | Population Fragmented Nuclei (%) [1, 8]: 1.9% and 3.72% | Population Healthy Nuclei (%) [1, 8]: 82.95% and 72.49% | Population Hoechst High Intensity Objects (%) [1, 8]: 0.1% and 0% | Population Membrane Permeable-Phenotype (%) [1, 8]: 1.26% and 4.62% | Population Mitochondria Different-Phenotype (%) [1, 8]: 0.46% and 7.18% | Population Mitotic Cells (%) [1, 8]: 55.97% and 54.69% | Population Normal (%) [1, 8]: 99.9% and 100% | Population Pyknosed Nuclei (%) [1, 8]: 15.14% and 23.79% | Population Tubulin-Different-Phenotype (%) [1, 8]: 3.21% and 4.62% | Population Apoptotic (%) [2, 3]: 20.93% and 13.51% | Population Fragmented Nuclei (%) [2, 3]: 13.23% and 4.19% | Population Healthy Nuclei (%) [2, 3]: 64.02% and 76.44% | Population Hoechst High Intensity Objects (%) [2, 3]: 0% | Population Membrane Permeable-Phenotype (%) [2, 3]: 4.96% and 4.79% | Population Mitochondria Different-Phenotype (%) [2, 3]: 9.92% and 6.85% | Population Mitotic Cells (%) [2, 3]: 79.07% and 86.49% | Population Normal (%) [2, 3]: 100% | Population Pyknosed Nuclei (%) [2, 3]: 22.75% and 19.37% | Population Tubulin-Different-Phenotype (%) [2, 3]: 14.88% and 28.08% | Total Cell Count [2, 3]: 189 and 191 | Population Fragmented Nuclei (%) [2, 4]: 9.25% and 6.27% | Population Healthy Nuclei (%) [2, 4]: 60.69% and 61.18% | Population Hoechst High Intensity Objects (%) [2, 4]: 0% | Population Membrane Permeable-Phenotype (%) [2, 4]: 5.71% and 3.85% | Population Mitochondria Different-Phenotype (%) [2, 4]: 15.24% and 15.38% | Population Mitotic Cells (%) [2, 4]: 94.23% and 67.47% | Population Normal (%) [2, 4]: 100% | Population Pyknosed Nuclei (%) [2, 4]: 30.06% and 32.55% | Population Tubulin-Different-Phenotype (%) [2, 4]: 25.71% and 55.13% | Total Cell Count [2, 4]: 173 and 255 | Population Apoptotic (%) [2, 5]: 7.89% and 13.64% | Population Fragmented Nuclei (%) [2, 5]: 8.84% and 7.04% | Population Healthy Nuclei (%) [2, 5]: 73.49% and 81.91% | Population Hoechst High Intensity Objects (%) [2, 5]: 0% | Population Membrane Permeable-Phenotype (%) [2, 5]: 4.43% and 3.07% | Population Mitochondria Different-Phenotype (%) [2, 5]: 6.33% and 6.13% | Population Mitotic Cells (%) [2, 5]: 92.11% and 86.36% | Population Normal (%) [2, 5]: 100% | Population Pyknosed Nuclei (%) [2, 5]: 17.67% and 11.06% | Population Tubulin-Different-Phenotype (%) [2, 5]: 16.46% and 28.22% | Total Cell Count [2, 5]: 215 and 199 | Population Apoptotic (%) [2, 6]: 11.9% and 25.45% | Population Fragmented Nuclei (%) [2, 6]: 8.42% and 3.61% | Population Healthy Nuclei (%) [2, 6]: 69.47% and 76.53% | Population Hoechst High Intensity Objects (%) [2, 6]: 0% | Population Membrane Permeable-Phenotype (%) [2, 6]: 3.79% and 5.66% | Population Mitochondria Different-Phenotype (%) [2, 6]: 9.85% and 15.57% | Population Mitotic Cells (%) [2, 6]: 88.1% and 74.55% | Population Normal (%) [2, 6]: 100% | Population Pyknosed Nuclei (%) [2, 6]: 22.11% and 19.86% | Population Tubulin-Different-Phenotype (%) [2, 6]: 34.85% and 63.21% | Total Cell Count [2, 6]: 190 and 277 | Population Apoptotic (%) [2, 7]: 25% and 33.33% | Population Fragmented Nuclei (%) [2, 7]: 8.44% and 10.78% | Population Healthy Nuclei (%) [2, 7]: 86.5% and 83.33% | Population Hoechst High Intensity Objects (%) [2, 7]: 0% | Population Membrane Permeable-Phenotype (%) [2, 7]: 1.46% and 7.06% | Population Mitotic Cells (%) [2, 7]: 75% and 66.67% | Population Normal (%) [2, 7]: 100% | Population Pyknosed Nuclei (%) [2, 7]: 5.06% and 5.88% | Total Cell Count [2, 7]: 237 and 204 | Population Apoptotic (%) [2, 8]: 25% and 50% | Population Healthy Nuclei (%) [2, 8]: 74.48% and 87.96% | Population Hoechst High Intensity Objects (%) [2, 8]: 0% | Population Membrane Permeable-Phenotype (%) [2, 8]: 0.56% and 9.13% | Population Mitochondria Different-Phenotype (%) [2, 8]: 10.11% and 9.51% | Population Mitotic Cells (%) [2, 8]: 75% and 50% | Population Normal (%) [2, 8]: 100% | Population Pyknosed Nuclei (%) [2, 8]: 8.37% and 7.36% | Population Tubulin-Different-Phenotype (%) [2, 8]: 19.1% and 53.99% | Total Cell Count [2, 8]: 239 and 299
